The record followed here is ChEMBL document CHEMBL4422613, “Amarisolide F, an Acylated Diterpenoid Glucoside and Related Terpenoids from Salvia amarissima” (J Nat Prod, 2019).

The species named for assay [1] is Homo sapiens. As to the kind of experiment: Inhibition of MDR protein in human MCF7/Vin cells cultured in absence of vinblastine assessed as reversal fold after 72 hrs by sulforhodamine B assay. The assay is classed as cell-based. For orientation: Sulforhodamine B stains cellular protein and so reports cell mass.
For assay [2], the species on record is Homo sapiens. As to the kind of experiment: Inhibition of MDR protein in human MCF7/Vin cells cultured in presence of vinblastine assessed as reversal fold after 72 hrs by sulforhodamine B assay. It counts as cell-based.
The species named for assay [3] is Homo sapiens. As to the kind of experiment: Inhibition of MDR protein in human MCF7/Vin cells cultured in absence of vinblastine assessed as reversal fold at 42.1 uM after 72 hrs by sulforhodamine B assay. The assay is classed as cell-based. In a few lines: (§1)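 Sensitive MCF-7 and MDR MCF-7/Vin cells in RPMI 1640 with 10% FBS at 37 °C, 5% CO2. The Vin+ stock was kept in medium with […] vinblastine and the Vin− stock in vinblastine-free medium. Cells were exposed to vinblastine (0.7 nM–11 μM) with or without compound (42.1 μM) for 72 h.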

The test system of assay [4] is HCT-15. Description: Cytotoxicity against human HCT15 cells after 72 hrs by sulforhodamine B assay. The note with it: HCT-15, 72 h. It counts as functional, cell-based.
For assay [5], the system named is HCT-116. As to the kind of experiment: Cytotoxicity against human HCT116 cells after 72 hrs by sulforhodamine B assay. It counts as functional, cell-based. The settings on record: HCT-116, 72 h.
The test system of assay [6] is MDA-MB-231. Description: Cytotoxicity against human MDA-MB-231 cells after 72 hrs by sulforhodamine B assay. The assay is classed as functional, cell-based. The settings on record: MDA-MB-231, 72 h.
Assay [7] is filed under the species Homo sapiens. As to the kind of experiment: Inhibition of MDR protein in human MCF7/Vin cells cultured in presence of vinblastine assessed as reversal fold at 42.1 uM after 72 hrs by sulforhodamine B assay. The assay is classed as cell-based. In a few lines: as §1
Assay [8] deals with MCF7. Description: Cytotoxicity against human MCF7 cells after 72 hrs by sulforhodamine B assay. It counts as functional, cell-based. The settings on record: MCF7, 72 h. The procedure, abridged:
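Cells kept in RPMI 1640 with 10% FBS at 37 °C, 5% CO2 in humidified air. Log-phase cells were treated in triplicate with compound at 0.4–42.1 μM for 72 h.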

Assay [9] deals with HeLa. As to the kind of experiment: Cytotoxicity against human HeLa cells after 72 hrs by sulforhodamine B assay. The assay is classed as functional, cell-based.
For assay [10], the species on record is Homo sapiens. Description: Inhibition of MDR protein in human MCF7/Vin cells cultured in presence of vinblastine assessed as reversal fold at 5 ug/ml after 72 hrs by sulforhodamine B assay. It counts as cell-based.
The species entered for assay [11] is Homo sapiens. Description: Inhibition of MDR protein in human MCF7/Vin cells cultured in absence of vinblastine assessed as reversal fold at 5 ug/ml after 72 hrs by sulforhodamine B assay. It counts as cell-based.
The species named for assay [12] is Homo sapiens. As to the kind of experiment: Inhibition of MDR protein in human MCF7/Vin cells cultured in presence of vinblastine assessed as reversal fold at 25 ug/ml after 72 hrs by sulforhodamine B assay. It counts as cell-based.
The species named for assay [13] is Homo sapiens. Description: Inhibition of MDR protein in human MCF7/Vin cells cultured in absence of vinblastine assessed as reversal fold at 25 ug/ml after 72 hrs by sulforhodamine B assay. The assay is classed as cell-based.

In general, IC50 refers to the concentration at which inhibition is half-maximal.

Consider `O=C1C=CC[C@]2(O)C(=O)OC[C@@]12CCc1ccc(-c2ccoc2)oc1=O`, for which the fold change (FC) came out at 3.1 in assay [1] and 5.8 in [2].
Regarding `CC(=O)O[C@H]1O[C@@H](c2ccoc2)C[C@]12[C@H](C)C(=O)C[C@@]13COC(=O)C1=CC=C[C@H]32`, the fold change (FC) in [1] turned out to be 54; in [2], 2.6.
Consider `CC(=O)OC[C@H]1O[C@@H](OC(=O)[C@H]2CC[C@@]34COC(=O)[C@@]3(O)CC=C[C@@]4(O)[C@@]2(C)CC(=O)c2ccoc2)[C@H](O)[C@@H](O)[C@@H]1O`, for which the fold change (FC) in assay [3] was determined as 2.1; in assay [7] it was 12. Moreover, the IC50 in assay [4], in [5], in assay [6], in assay [8] and in [9] was greater than 42 µM in each case.
As for `COC(=O)[C@H]1[C@H]2C[C@@H]3c4[nH]c5cc(OC)ccc5c4CCN3C[C@H]2C[C@@H](OC(=O)c2cc(OC)c(OC)c(OC)c2)[C@@H]1OC`, the fold change (FC) in assay [10] was 29.2; in [11] it was 5.
Regarding `C[C@@H]1C(=O)CC2=C(/C=C\C=C\[C@@]13C[C@@H](O)c1ccoc1[C@H]3O)C(=O)OC2`, the fold change (FC) in assay [12] turned out to be 10700; in assay [13] it was 8440.
